Experimental findings from ChEMBL document CHEMBL2062398, “De novo peptide design with C3a receptor agonist and antagonist activities: theoretical predictions and experimental validation” (J Med Chem, 2012) are described below.

Calls of active or inactive are those of the source. No cut-off for these calls is given here.

A word on the Emax: it is the size of the effect at its maximum, as opposed to the concentration needed. One may read the EC50 as the concentration at which the effect is half-maximal. What is called IC50 is the midpoint of a concentration-inhibition curve.

Assay [1] addresses T1, C3a anaphylatoxin chemotactic receptor (Homo sapiens) (UniProt Q16581).
T1 sequence (whole entry): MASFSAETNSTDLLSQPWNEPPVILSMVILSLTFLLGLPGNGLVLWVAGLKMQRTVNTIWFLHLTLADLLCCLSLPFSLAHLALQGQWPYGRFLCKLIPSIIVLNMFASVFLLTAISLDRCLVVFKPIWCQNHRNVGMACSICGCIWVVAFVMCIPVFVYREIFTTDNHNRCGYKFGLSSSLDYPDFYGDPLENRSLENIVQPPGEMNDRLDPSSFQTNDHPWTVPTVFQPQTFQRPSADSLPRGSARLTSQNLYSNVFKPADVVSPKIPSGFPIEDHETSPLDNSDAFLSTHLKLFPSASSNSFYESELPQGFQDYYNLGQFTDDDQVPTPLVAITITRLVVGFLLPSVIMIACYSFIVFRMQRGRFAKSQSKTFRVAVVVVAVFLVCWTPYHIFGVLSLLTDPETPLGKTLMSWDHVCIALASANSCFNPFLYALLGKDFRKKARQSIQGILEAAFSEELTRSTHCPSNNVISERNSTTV
The experiment in a line: Agonist activity at human C3a receptor expressed in RBL-2H3 cells assessed as beta-hexosaminidase activity in cell supernatant by degranulation assay relative to FLPLAR. In kind it is functional, cell-based. In outline: (§1)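 Transfected RBL-2H3 cells kept in DMEM, 10% FCS, 400 mg/liter G-418, 37°C, 5% CO2. Degranulation read as β-hexosaminidase activity in supernatant. Secretion expressed as percent of maximal response to 200 nM recombinant human C3a or 10 nM FLPLAR. EC50, calculated maximum and SEM from iterative curve fitting.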

The target in assay [2] is T2, C5a anaphylatoxin chemotactic receptor 1 (Homo sapiens) (UniProt P21730).
T2 sequence (whole entry): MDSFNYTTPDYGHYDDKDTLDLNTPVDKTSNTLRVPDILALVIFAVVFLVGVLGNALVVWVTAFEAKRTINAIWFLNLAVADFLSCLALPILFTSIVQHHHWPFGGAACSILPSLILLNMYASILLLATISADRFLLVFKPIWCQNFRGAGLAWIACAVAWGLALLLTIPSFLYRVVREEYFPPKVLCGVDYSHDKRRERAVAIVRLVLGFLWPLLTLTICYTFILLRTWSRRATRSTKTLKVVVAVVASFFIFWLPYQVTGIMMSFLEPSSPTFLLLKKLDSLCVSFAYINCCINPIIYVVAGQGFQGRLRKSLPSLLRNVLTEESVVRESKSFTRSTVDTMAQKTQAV
The experiment in a line: Agonist activity at human C5a receptor expressed in RBL-2H3 cells assessed as beta-hexosaminidase activity in cell supernatant up to 1 uM by degranulation assay. In kind it is functional, cell-based. In outline: (§2)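 Human C5aR-transfected RBL-2H3 cells were tested with peptides up to 1 μM. In the agonist mode, β-hexosaminidase secretion was taken relative to 200 nM human C5a. In the antagonist mode, cells were pretreated with peptide for 10 min before C5a was added.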

Assay [3] has as its target T1, C3a anaphylatoxin chemotactic receptor (Homo sapiens). Put plainly: Antagonist activity at human C3a receptor expressed in RBL-2H3 cells assessed as inhibition of human recombinant C3a -induced beta-hexosaminidase activity in cell supernatant measuring minimum receptor activity compound preincubated for 10 mins by degranulation assay. In kind it is functional, cell-based. Further details: scale not given: the % may be the effect or the level left. In outline:
(§3)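 RBL-2H3 cells expressing human C3aR (DMEM, 10% FCS, G-418, 37°C) were pretreated with peptide for 10 min before 200 nM recombinant human C3a or 10 nM FLPLAR was added. β-Hexosaminidase release in supernatant was measured as percent of the agonist-alone response. IC50, calculated minimum and SEM came from iterative curve fitting.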

The target is the same in assay [4]. The experiment in a line: Agonist activity at human C3a receptor expressed in RBL-2H3 cells assessed as beta-hexosaminidase activity in cell supernatant by degranulation assay relative to recombinant human C3a. In kind it is functional, cell-based. An outline of the steps: as §1
Assay [5] has as its target T2, C5a anaphylatoxin chemotactic receptor 1 (Homo sapiens). The experiment in a line: Antagonist activity at human C5a receptor expressed in RBL-2H3 cells assessed as beta-hexosaminidase activity in cell supernatant up to 1 uM compound preincubated for 10 mins by degranulation assay. In kind it is functional, cell-based. An outline of the steps:
as §2

For assay [6], the target named is T1, C3a anaphylatoxin chemotactic receptor (Homo sapiens). Put plainly: Antagonist activity at human C3a receptor expressed in RBL-2H3 cells assessed as inhibition of FLPLAR-induced beta-hexosaminidase activity in cell supernatant measuring minimum receptor activity compound preincubated for 10 mins by degranulation assay. In kind it is functional, cell-based. Further details: scale not given: the % may be the effect or the level left. In outline:
as §3

In assay [7] the target is T3, C3a anaphylatoxin chemotactic receptor (Homo sapiens, UniProt Q16581).
T3 sequence (Q16581 whole entry): T1 sequence (whole entry)
The experiment in a line: Agonist activity at human C3a receptor expressed in RBL-2H3 cells assessed as beta-hexosaminidase activity in cell supernatant by degranulation assay. In kind it is functional, cell-based. In outline:
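Degranulation read as β-hexosaminidase activity in supernatant. Secretion expressed as percent of maximal response to 200 nM recombinant human C3a or 10 nM FLPLAR. EC50, calculated maximum and SEM from iterative curve fitting.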

Assay [8] deals with T3, C3a anaphylatoxin chemotactic receptor. Put plainly: Antagonist activity at human C3a receptor expressed in RBL-2H3 cells assessed as beta-hexosaminidase activity in cell supernatant compound preincubated for 10 mins by degranulation assay. In kind it is functional, cell-based.
Assay [9] addresses T1, C3a anaphylatoxin chemotactic receptor (Homo sapiens). Put plainly: Agonist activity at C3a receptor in dbcAMP differentiated human U937 cells assessed as increase in intracellular calcium using […] staining by microplate reader relative to FLPLAR. In kind it is functional, cell-based. As to conditions: U-937. An outline of the steps: (§4)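 U937 cells grown in RPMI-1640 with 10% FCS at 37°C, 5% CO2, differentiated 48 h in 1 mM dibutyryl cAMP. Intracellular calcium rise read with Fluo-4 dye on a plate reader.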
(Calcium assays in cells follow changes in intracellular calcium, usually with a dye or a luminescent sensor.)

The target of assay [10] is T3, C3a anaphylatoxin chemotactic receptor. Put plainly: Agonist activity at C3a receptor in dbcAMP differentiated human U937 cells assessed as increase in intracellular calcium using […] staining by microplate reader. In kind it is functional, cell-based, U-937. In outline: as §4

For “Ac-WWTRRYRASKLGLAR-OH [listing 1 of 2 here]”, the Emax in [1] and in assay [4] was 29% each time. The result in assay [2] and in assay [5] was inactive. For the same substance, the Activity in assay [3] and in assay [6] was 42% in each case.

Ac-WWSRRWRASKLGLAR-OH: the maximal effect (Emax) in [1] and in assay [4] was 13% throughout. Also, the outcome in [2] and in assay [5] was inactive. The Activity in [3] and in assay [6] was 40% each time. Further, in assay [7], the EC50 was 0.148 µM. For the same substance, the IC50 in assay [8] was 0.0631 µM.

As for H-WWTRRWRASKLGLAR-OH, the Emax in assay [1] was 37%. In addition, the outcome in [2] and in [5] was inactive. The Activity in assay [6] is 63%.

As for Ac-WWTRRWRGDKLGLAR-OH, the values for the Emax in assay [1], in assay [9] and in assay [4] were 72%, 81% and 72%, respectively. Besides, the outcome in [2] and in [5] was inactive. Besides, the Activity in [3] and in assay [6] was 70% in each case. For the same substance, the EC50 in [7] was 0.0251 µM; in assay [10], 0.794 µM. The IC50 in assay [8] was 0.00912 µM.

“Ac-WWTRRYRASKLGLAR-OH [listing 2 of 2 here]”: the EC50 in assay [7] was 1 µM. Further, the IC50 in assay [8] was 0.0234 µM.

As for “Ac-WWTRRWRTDKLGLAR-OH [listing 1 of 2 here]”, the EC50 in [7] is 0.339 µM. Moreover, the IC50 in [8] is 0.00501 µM.

Regarding Ac-WWRNRWRENRLGLAR-OH, the outcome in [2] and in assay [5] was inactive. Also, the Activity in assay [3] and in assay [6] was 62.5% throughout. In addition, in assay [4], the Emax was found to be 62%.

Regarding “Ac-WWTRRWRTEKLGLAR-OH [listing 1 of 2 here]”, the Emax in assay [1] and in assay [4] was 45% in each case. For the same substance, the outcome in [2] and in [5] was inactive. The Activity in assay [3] and in assay [6] was 60% throughout.

Turning to Ac-WWERRWRASKLGLAR-OH, the Emax in assay [1] and in assay [4] was 22% each time. In addition, the result in [2] and in assay [5] was inactive. In addition, the Activity in [3] was 35%; in assay [6], 61%.

For the substance Ac-WWTRRWRASKLGLAR-OH, the Emax in assay [1] and in assay [4] was 35% in each case. In addition, the outcome in assay [2] and in [5] was inactive. The Activity in assay [3] and in assay [6] was 47% in each case. Moreover, in [7], the EC50 was 0.195 µM. Besides, in assay [8], the IC50 was 0.0501 µM.

Take “Ac-WWTRRWRTDKLGLAR-OH [listing 2 of 2 here]”: the Emax in assay [1] and in assay [4] was 43% throughout. The result in [2] and in assay [5] was inactive. In addition, the Activity in assay [3] and in [6] was 60% each time.

For the substance Ac-WWGKKYRASKLGLAR-OH, the Emax in [1] worked out at 38%. The outcome in assay [2] and in [5] was inactive. The Activity in assay [3] worked out at 52%.

As for Ac-WWDRRWRASKLGLAR-OH, the Emax in [1] and in assay [4] was 14% throughout. Also, the outcome in assay [2] and in assay [5] was inactive. Moreover, the Activity in assay [3] is 24%; in assay [6], 48%.

In the case of Ac-WWTRRWRADKLGLAR-OH, the figures for the Emax in assay [1], in [9] and in assay [4] were 79%, 74% and 79%, respectively. The result in [2] and in [5] was inactive. For the same substance, the Activity in assay [3] and in assay [6] was 68% in each case. Also, the EC50 in assay [7] was 0.0661 µM; in assay [10], 0.49 µM. In addition, the IC50 in assay [8] was 0.00457 µM.

For “Ac-WWTRRWRTEKLGLAR-OH [listing 2 of 2 here]”, the half-maximal effective concentration (EC50) in [7] is 0.708 µM. The IC50 in assay [8] was 0.00776 µM.
